Measured values collected from several papers.
Each line is one published result; the experiments were not run side by side.
Target: Mitogen-activated protein kinase kinase kinase 5 (MAP3K5, Homo sapiens, UniProt Q99683)
Residues used in one study (Q99683 1-1374): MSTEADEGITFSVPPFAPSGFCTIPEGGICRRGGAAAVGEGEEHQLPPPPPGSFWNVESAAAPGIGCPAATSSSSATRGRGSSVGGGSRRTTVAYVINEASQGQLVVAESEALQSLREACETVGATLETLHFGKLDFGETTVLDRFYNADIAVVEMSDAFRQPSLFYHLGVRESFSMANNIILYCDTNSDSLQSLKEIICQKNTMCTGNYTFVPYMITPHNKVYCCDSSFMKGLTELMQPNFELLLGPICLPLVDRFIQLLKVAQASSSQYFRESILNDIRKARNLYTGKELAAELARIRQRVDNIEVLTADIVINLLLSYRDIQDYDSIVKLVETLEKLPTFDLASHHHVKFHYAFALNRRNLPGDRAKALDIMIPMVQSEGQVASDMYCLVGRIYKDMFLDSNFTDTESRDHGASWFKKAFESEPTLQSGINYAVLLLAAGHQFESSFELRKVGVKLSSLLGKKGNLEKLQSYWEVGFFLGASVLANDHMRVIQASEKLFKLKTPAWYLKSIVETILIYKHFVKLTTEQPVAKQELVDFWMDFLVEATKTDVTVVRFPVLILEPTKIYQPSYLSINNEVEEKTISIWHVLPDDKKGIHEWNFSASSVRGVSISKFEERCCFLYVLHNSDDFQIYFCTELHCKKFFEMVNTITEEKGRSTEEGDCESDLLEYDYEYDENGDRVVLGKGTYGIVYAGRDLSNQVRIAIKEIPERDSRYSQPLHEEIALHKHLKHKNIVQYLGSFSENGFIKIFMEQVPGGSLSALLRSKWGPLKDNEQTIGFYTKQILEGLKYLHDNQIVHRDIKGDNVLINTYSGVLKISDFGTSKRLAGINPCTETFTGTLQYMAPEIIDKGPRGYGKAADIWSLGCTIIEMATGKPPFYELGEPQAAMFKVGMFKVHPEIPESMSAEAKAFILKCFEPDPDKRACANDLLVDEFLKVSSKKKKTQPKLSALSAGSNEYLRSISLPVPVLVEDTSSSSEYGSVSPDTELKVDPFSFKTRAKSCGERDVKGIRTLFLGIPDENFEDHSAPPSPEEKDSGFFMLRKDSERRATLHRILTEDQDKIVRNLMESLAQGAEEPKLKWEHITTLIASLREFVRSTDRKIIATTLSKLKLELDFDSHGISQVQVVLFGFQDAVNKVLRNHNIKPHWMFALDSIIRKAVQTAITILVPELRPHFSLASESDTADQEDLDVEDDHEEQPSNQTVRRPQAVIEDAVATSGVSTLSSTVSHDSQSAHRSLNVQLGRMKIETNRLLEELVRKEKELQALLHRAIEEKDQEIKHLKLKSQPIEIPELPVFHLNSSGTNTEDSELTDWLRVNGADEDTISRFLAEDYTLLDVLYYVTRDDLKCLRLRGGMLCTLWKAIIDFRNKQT

The inhibition of C=CC(=O)N1CCC[C@@H](n2nc(-c3ccc(Oc4ccccc4)cc3)c3c(N)ncnc32)C1 is reported as 10% (enzyme activity, inhibitor; 1 µM).
The remaining binding of COc1ccc2oc(-c3ccc4nc(N)oc4c3)c/c(=N\c3ccccc3NC(=O)CCN)c2c1 is reported as 100% (binding; 1 µM).
The remaining binding of CCCCC(=O)Nc1ccc(-c2ccc3ncn(CCC)c(=O)c3c2)cn1 is reported as 91% (binding, competition with immobilised ligand; 0.5 µM).
For CO[C@@H]1[C@H](N(C)C(=O)c2ccccc2)C[C@H]2O[C@]1(C)n1c3ccccc3c3c4c(c5c6ccccc6n2c5c31)C(=O)NC4, the inhibition was 0% (enzyme activity, inhibitor; 1 µM).
CN1CCN(C(=O)c2ccc(NC(=O)Nc3ccc(N(C)c4ccnc(Nc5ccc(CS(C)(=O)=O)cc5)n4)cc3)cc2)CC1 has a remaining binding of 100% (binding; 1 µM).
C#Cc1cc(-c2cc(Nc3nc(N[C@@H](C)c4ccc(F)cn4)ncc3Cl)n[nH]2)ccc1C=O gave an inhibition of 4.04% (enzyme activity, inhibitor; 0.2 µM).
For Cc1ccc(NC(=O)c2ccnc(C(F)(F)F)c2)cc1-c1cc(OCCO)nc(N2CCOCC2)c1, the remaining binding was 92% (binding; 1 µM).
The inhibition of Cc1cc(O)c(-c2ccc([C@@H](C)CN(C)C)cc2)c2c1[nH]c(=O)c1sccc12 is reported as -7.51% (enzyme activity, inhibitor; 0.1 µM).
